Measured values pooled from the literature.
Lines come from different studies, so protocols differ.
Read-out: cell growth or viability

SMILES	cell line	technique	time	IC50 [nM]
COc1ccc(-c2cc(C(=O)Nc3ccccc3)c3cc(-c4ccccc4)ccc3n2)cc1	MIA PaCa-2	MTT	48 h	48300
Nc1ccc(/C=C/C(=O)N2CCc3c(oc4c(-c5ccc(F)cc5)cc(-c5ncc(C(=O)N6CCC(F)(F)CC6)cn5)cc34)C2)cn1	MIA PaCa-2	CCK-8	72 h	4460
C[C@H](CCC(=O)O)[C@H]1CC[C@H]2[C@@H]3CC[C@@H]4C[C@H](O)CC[C@]4(C)[C@H]3CC[C@]12C	LNCaP	MTT	72 h	66000
O=C(Nc1ccccc1)c1cc(-c2ccccc2)nc2ccc(-c3ccccc3)cc12	MIA PaCa-2	MTT	48 h	> 50000
Nc1ccc(/C=C/C(=O)N2CCc3c(oc4c(-c5ccc(F)cc5)cc(-c5ccc(C(=O)N6CCOCC6)nn5)cc34)C2)cn1	MIA PaCa-2	CCK-8	72 h	460
COc1ccc(F)cc1-c1ccc2nc(-c3ccc(F)cc3)cc(C(=O)Nc3ccccc3)c2c1	MIA PaCa-2	MTT	48 h	> 50000
COc1cc2c3c(n(CCCn4ccnc4)c(=O)c2cc1OC)-c1nc2c(cc1C3=O)OCO2	MOLT-4	MTS	72 h	43
COc1cccc2c1C(=O)c1c(O)c3c(c(O)c1C2=O)C[C@@](O)(C(=O)CO)C[C@@H]3O[C@H]1C[C@H](N)[C@H](O)[C@H](C)O1	MIA PaCa-2	MTT	48 h	25300
C=CC(=O)N1CCN(c2nc(=O)n(-c3c(C)ccnc3C(C)C)c3nc(-c4c(O)cccc4F)c(F)cc23)[C@@H](C)C1	SW837	ATP luminescence		46.3
COc1cc2c3c(n(CCCNC(C)C)c(=O)c2cc1OC)-c1nc2c(cc1C3=O)OCO2	MOLT-4	MTS	72 h	19
COc1ccc(F)cc1-c1ccc2nc(-c3ccccc3)cc(C(=O)Nc3ccccc3)c2c1	MIA PaCa-2	MTT	48 h	> 50000
Cc1sc2c(c1C)C(c1ccc(Cl)cc1)=N[C@@H](CC(=O)NCCCCCCCCNC(=O)COc1cccc3c1C(=O)N(C1CCC(=O)NC1=O)C3=O)c1nnc(C)n1-2 (stereo partly shown)	Jurkat	ATP luminescence	72 h	39
CC1(C)CCC(c2ccc(Cl)cc2)=C(CN2CCN(c3ccc(C(=O)NS(=O)(=O)c4ccc(N[C@H](CCN5CCOCC5)CSc5ccccc5)c(S(=O)(=O)C(F)(F)F)c4)cc3)CC2)C1	human Platelet	MTS	24 h	6.4
COc1cc2c3c(n(CCCN4CCOCC4)c(=O)c2cc1OC)-c1nc2c(cc1C3=O)OCO2	MOLT-4	MTS	72 h	113
C=C(F)C(=O)N1CCN(c2nc(OC[C@@H]3CCCN3C)nc3c2CCN(c2cccc4cccc(Cl)c24)C3)C[C@@H]1CC#N	MIA PaCa-2	ATP luminescence		56.5
COc1cc2c3c(n(CCCNCCO)c(=O)c2cc1OC)-c1nc2c(cc1C3=O)OCO2	MOLT-4	MTS	72 h	12
COc1ccc(-c2cc(C(=O)Nc3ccccc3)c3cc(-c4cc(C)ccc4F)ccc3n2)cc1	MIA PaCa-2	MTT	48 h	> 50000
CCNCCCn1c2c(c3cc(OC)c(OC)cc3c1=O)C(=O)c1cc3c(nc1-2)OCO3	KMS-27	MTS	72 h	141
Nc1ccc(/C=C/C(=O)N2CCc3c(oc4c(-c5ccc(F)cc5)cc(-c5ccc(C(=O)N6CCC(F)(F)CC6)nn5)cc34)C2)cn1	MIA PaCa-2	CCK-8	72 h	230
